Most compounds without a hit are left out; they make up all but 0.48% or so of the library.
TNAP inh hi DEA: human TNAP enzyme inhibitors, primary screen, biochemical, luminescent, high phosphate acceptor level, uHTS; Alkaline phosphatase, tissue-nonspecific isozyme (Homo sapiens), P05186; purified TNAP, CDP-star luminescence, 1 M DEA; inhibition, % at 20 µM; 200,000 tested, 0.03% active; AID 1135, 2008;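 active = over 50% inhibition of tissue-nonspecific alkaline phosphatase at 20 µM in the single-dose screen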;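 also: plate controls were DMSO wells for no effect and EDTA-quenched wells as full inhibition for full effect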
Target sequence (P05186 whole entry, looked up): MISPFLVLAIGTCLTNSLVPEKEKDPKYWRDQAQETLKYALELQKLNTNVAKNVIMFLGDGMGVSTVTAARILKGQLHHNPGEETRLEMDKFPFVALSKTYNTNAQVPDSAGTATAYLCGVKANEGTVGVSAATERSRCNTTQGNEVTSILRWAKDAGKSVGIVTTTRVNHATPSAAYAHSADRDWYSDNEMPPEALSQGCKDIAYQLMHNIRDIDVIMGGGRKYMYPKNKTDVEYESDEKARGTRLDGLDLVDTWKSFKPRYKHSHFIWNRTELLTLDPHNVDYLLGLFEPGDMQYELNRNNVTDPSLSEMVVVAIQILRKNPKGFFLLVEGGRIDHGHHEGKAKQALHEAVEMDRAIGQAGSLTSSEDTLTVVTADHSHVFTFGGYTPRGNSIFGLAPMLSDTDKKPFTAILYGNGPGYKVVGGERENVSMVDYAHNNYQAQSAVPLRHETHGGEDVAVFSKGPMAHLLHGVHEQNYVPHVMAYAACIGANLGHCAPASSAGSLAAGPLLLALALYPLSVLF
ABCB1 inh: ABCB1 efflux pump inhibitors, primary screen, cell-based, multiplex, flow cytometry, ABCG2 counter-screen; inhibition, % at 6.6 µM; 190,000 tested, 0.067% active; CCRF-Adr cells, JC-1 efflux; AID 1326, 2008; ATP-dependent translocase ABCB1 (Homo sapiens), P08183; in the data active = inhibition above about 40%;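 also: 0% = vehicle and 100% = reference inhibitor; higher value means more JC-1 retained so stronger ABCB1 efflux block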
TNAP act hi DEA: TNAP activators at high phosphate acceptor level, primary screen, biochemical, luminescence, uHTS. Alkaline phosphatase, tissue-nonspecific isozyme (Homo sapiens), P05186. purified TNAP, CDP-star luminescence, 1 M DEA, 30 min; stronger effect = higher value; 0 = EDTA background, 1 = DMSO-only activity. activation factor at 20 µM. AID 1136, 2008. 200,000 tested, under 10 active;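 active = activation factor at least 2 at 20 µM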
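Dosing: 20 µM single point. System: human TNAP. Amount: TNAP 1/800 final. Incubation: 30 min, room temperature. Read-out: TNAP activation factor scaled between EDTA and DMSO control wells. Signal: luminescence from CDP-star hydrolysis. Medium: 1 M DEA, pH 9.8, Mg2+, Zn2+. Control set: EDTA negative control, DMSO positive control.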
PKD1 kinase inh: inhibitors of human PKD1 kinase, biochemical, fluorescence polarization; Serine/threonine-protein kinase D1 (Homo sapiens), Q15139; PKD1 kinase fluorescence polarization assay; inhibition, % (concentration not given with the values); 200,000 tested, 0.056% active; AID 797, 2007; in the data active = inhibition above about 50%
ABCG2 inh: ABCG2 efflux pump inhibitors, primary screen, multiplex with ABCB1, IgMXP3 cells, flow cytometry | Broad substrate specificity ATP-binding cassette transporter ABCG2 (Homo sapiens), Q9UNQ0 | 190,000 tested, 0.1% active | inhibition, % at 6.6 µM | JC-1 efflux;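 active = inhibition above 80%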;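 also: 0% = DMSO and 100% = nicardipine control wells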
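Test system: ABCG2 IgMXP3 and barcoded ABCB1 CCRF-Adr cell mix; Schedule: cells with compound and JC-1, 10 min at 25 °C, rotating, no wash; Technique: flow cytometry of retained JC-1 fluorescence; Measure: % inhibition of efflux relative to nicardipine and DMSO; Controls: nicardipine high and DMSO low controls.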
TNAP inh no acc: human TNAP enzyme inhibitors, primary screen, biochemical, luminescent, no phosphate acceptor, uHTS; purified TNAP, CDP-star luminescence, 30 min; Alkaline phosphatase, tissue-nonspecific isozyme (Homo sapiens), P05186; 200,000 tested, 0.26% active; inhibition, % at 20 µM;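 active = tissue-nonspecific alkaline phosphatase inhibition above about 50% at 20 µM in the single-dose screen, limit read from the data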;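 also: 0% = DMSO negative control and 100% = EDTA positive control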
ABCB1 confirm: ABCB1 efflux pump inhibitors, confirmation, cell-based, single point, ABCG2 counter-screen; shares compounds with ABCG2 inh; CCRF-Adr cells, JC-1 efflux, flow cytometry; inhibition, % at 6.6 µM; 270 tested, 7% active; AID 1451, 2008;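 active = inhibition of pump activity above 50%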;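 also: 0% = DMSO and 100% = nicardipine full pump inhibition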
ABCG2 single pt: ABCG2 efflux pump inhibitors, confirmation, single point, IgMXP3 cells, ABCB1 counter-screen paired. 270 tested, 6% active. inhibition, % at 6.6 µM. shares compounds with ABCG2 inh. JC-1 efflux, flow cytometry;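 active = inhibition above 50%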;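 also: 0% = DMSO wells and 100% = nicardipine pump inhibitor wells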
IgMXP3 fluor: compound autofluorescence in ABCG2-expressing IgMXP3 cells, confirmation, artefact control for ABC transporter inhibitor project, cell-based, 488/530 nm, flow cytometry; shares compounds with ABCG2 inh; compound autofluorescence 488/530 nm; stronger effect = higher value; fluorescence at 6.6 µM; 270 tested, 30% active;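 active = fluorescence in ABCG2-expressing cells above the plate's control-well mean plus 3 SD, cut at about 15 in these data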;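 also: median cell fluorescence with compound minus that of DMSO-treated control cells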
CCRF autofluor: compound autofluorescence in ABCB1-expressing CCRF-Adr cells, confirmation, artefact control for ABC transporter inhibitor project, cell-based, 488/530 nm, flow cytometry; shares compounds with ABCG2 inh; compound autofluorescence 488/530 nm; stronger effect = higher value; fluorescence at 6.6 µM; 270 tested, 30% active; AID 1483, 2009;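 active = fluorescence beyond the plate control mean plus 3 SD, with a fluorescence-to-maximum score over 2, cut at about 25 in these data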
An asterisk follows results filed as active; / = not tested or not shown; + = active, no number.

SMILES | TNAP inh hi DEA | ABCB1 inh | TNAP act hi DEA | PKD1 kinase inh | ABCG2 inh | TNAP inh no acc | ABCB1 confirm | ABCG2 single pt | IgMXP3 fluor | CCRF autofluor
COC(=O)C(C(=O)Nc1ccccc1C)C1CCCCCC1 (configuration not stated) | -4 | 2 | 1 | -7 | 10 | -9 | / | / | / | /
O=c1/c(=C\c2cccnc2)sc2nc3ccccc3n12 | -5 | 2 | 1.1 | -5 | 81* | -12 | 1 | 19 | -1.3 | -3
CCc1nnc(NC(=O)[C@@H](NC(=O)c2cc(OC)cc(OC)c2)C(C)C)s1 | 1 | 1 | 1 | -4 | 6 | -4 | / | / | / | /
O=C(CNC(=O)c1ccccc1)Nc1cccc(C(F)(F)F)c1 | -4 | / | 1 | 2 | + | -7 | 2 | 13 | 73* | 33*
Nc1nc(SCC(=O)N2CCCC2)[nH]c(=O)c1-c1ccccc1 | -3 | 2 | 1 | -3 | 5 | -8 | / | / | / | /
COc1cc(OC)cc(-c2cc(N3C(=O)Nc4ccccc4N3O)n[nH]2)c1 | -2 | 0 | 1 | -3 | 1 | -19 | / | / | / | /
CC(=O)Nc1ccc(C(=O)OCC(=O)c2cccc([N+](=O)[O-])c2)cc1 | 0 | 0 | 1 | -3 | 82* | 2 | 0 | 46 | -1.6 | -4.8
Cc1ccc(CN2CCN(Cc3cccn3-c3ccccn3)CC2CCO)o1 (configuration not stated) | -7 | 2 | 1.1 | -2 | 5 | -12 | / | / | / | /
CCN(Cc1ccccc1)C(=O)COC(=O)c1cc(=O)[nH]c2ccccc12 | -3 | 0 | 1 | -3 | 8 | -10 | / | / | / | /
CCCN1C(=O)/C(=C/C=C2\N(CC)c3ccccc3C2(C)C)SC1=S | 45 | 70* | 0.6 | 24 | 46 | 40 | 19 | -13 | 96* | 193*
COc1ccc(CN2C(=O)c3ccccc3C2=O)cc1C(=O)OC(C)C(=O)NC(N)=O (configuration not stated) | -5 | 2 | 1 | -4 | 3 | -8 | / | / | / | /
CCN(CC)c1ccc(/C=C(\C#N)C(=O)c2ccc(Br)cc2)cc1 | 30 | 181* | 0.7 | -42 | + | 36 | -11 | -222 | 743* | 814*
Cn1c(C(=O)NCc2cccnc2)cc2sccc21 | 1 | 0 | 1 | -1 | 1 | -6 | / | / | / | /
COc1ccc(N2CCN(C(=O)c3ccc(NS(=O)(=O)c4ccccc4)cc3)CC2)cc1 | -4 | 1 | 1 | -5 | 83* | -1 | 4 | 4 | 63* | 24
C=CCN1C(=O)/C(=C\C=C2\N(C)c3ccccc3C2(C)C)SC1=S | 49 | 61* | 0.5 | 40 | 189* | -4 | 27 | -35 | 145* | 186*
N#Cc1ccc(COC(=O)c2ccc(N3CCCC3)c([N+](=O)[O-])c2)cc1 | 7 | 0 | 0.9 | -2 | 90* | 5 | 5 | 38 | -2.3 | -4.4
O=c1c(/C=C(\O)c2ccccc2)nc2ccccc2n1-c1ccccc1 | 6 | 45* | 0.9 | -3 | 44 | 16 | 42 | 8 | 3.8 | 77*
COc1ccc(OC)c(C(=O)COC(=O)c2cc(C)oc2C)c1 | -2 | 1 | 1 | -4 | 80 | 1 | 0 | 35 | -1.8 | -2.2
CC[n+]1c(/C=C2\Sc3ccccc3N2C)ccc2cccc(C)c21 | 39 | 30 | 0.6 | -12 | 151* | 30 | -182 | 18 | 273* | 535*
CCN(CC)c1cc(CS(=O)c2ccccc2)nc(-c2ccccc2)n1 (configuration not stated) | / | / | / | -9 | / | / | / | / | / | /
COc1ccccc1CNC(=O)c1cc2sccc2n1C | -3 | 2 | 1 | -2 | 96* | -3 | 3 | 16 | -0.94 | 0.51
CCCCSc1nnc(-c2ccc(C)cc2)c2ccccc12 | -8 | 3 | 1.1 | -11 | 92* | 0 | 25 | 40 | -2.2 | -4.4
CCN(CC)c1nc(-c2cccc(OC)c2O)nc2ccccc12 | -1 | 8 | 1 | 5 | 83* | 2 | 25 | 24 | 17* | 108*
O=C(C[n+]1ccc(C(=O)N/N=C/c2ccc(Br)cc2)cc1)c1ccccc1 | 11 | 0 | 0.9 | 2 | 3 | 16 | / | / | / | /
CCCCn1c(O)c(N=Nc2ccccn2)c2ccccc21 | 12 | 2 | 0.9 | -5 | 79 | -3 | 0 | 51* | 1.3 | 15
SMILES | TNAP inh hi DEA | ABCB1 inh | TNAP act hi DEA | PKD1 kinase inh | ABCG2 inh | TNAP inh no acc | ABCB1 confirm | ABCG2 single pt | IgMXP3 fluor | CCRF autofluor
CC1Cc2ccccc2N1C(=O)c1nn(C)cc1Br (configuration not stated) | -3 | 0 | 1 | 4 | 2 | -12 | / | / | / | /
O=C(CSc1cccc2cccnc12)N/N=C/c1cccc(O)c1 | -6 | 0 | 1.1 | -5 | 1 | -6 | / | / | / | /
CC(C)c1cc(C(=O)N/N=C/c2cccnc2)cs1 | -5 | 1 | 1.1 | 3 | 3 | -6 | / | / | / | /
CCCCN1C(=O)/C(=C/C=C2\Oc3ccccc3N2CC)SC1=S | 33 | 39 | 0.7 | 32 | 89* | 34 | 23 | 11 | 162* | 423*
CCc1cccc(CC)c1NC(=O)c1cc(CN2C(=O)c3ccccc3C2=O)ccc1OC | -7 | 57* | 1.1 | -2 | 96* | -8 | 32 | 19 | -1.7 | 0.21
CC(C(=O)Nc1ccccc1)N(C)CCOc1ccc(Br)cc1 (configuration not stated) | -1 | 0 | 1 | 0 | 0 | -8 | / | / | / | /
CSc1nc(-c2ccc(Cl)cc2)nn1C(=O)c1ccccc1 | 1 | 0 | 1 | 1 | 8 | 43 | / | / | / | /

High-throughput results: PubChem, several laboratories
